Data as given in ChEMBL document CHEMBL5385970, “Design, synthesis, and evaluation of novel ferrostatin derivatives for the prevention of HG-induced VEC ferroptosis” (RSC Med Chem, 2024).
In brackets after ≈: the same amount, converted by molar mass. Activity calls are given as the source filed them. The calls are words filed in the database; no cut-off is given here.

Legend:
[1] = Kinetic solubility of compound in PBS buffer at pH7.4 incubated for; assay type: physicochemical; conditions: pH 7.4, read-out: Kinetic_solubility
Summary of the method: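 DMSO stocks ([…]) were diluted 4 μL into 196 μL of 10 mM PBS pH 7.4, giving final concentrations of 3.13–200 μM. Plate shaken for 10 s and incubated 2 h at 37 °C. Solubility taken as the highest concentration with no measurable turbidity.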

[2] = tested on: HUVEC; assay: Cytotoxicity against human HUVEC cells assessed as reduction in erastin-induced cell survival at 10 uM measured for 24 hrs by SRB assay; assay type: toxicity, cell-based
Summary of the method: (§1)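 HUVECs (gelatin-coated dishes, M199 with 20% bovine serum and FGF2, 37 °C, 5% CO2) seeded in 96-well plates and incubated overnight. Treated 24 h with 10 μM erastin alone or with compound (10 μM, or a range of concentrations). Cells fixed with TCA, stained with 0.4% SRB in 1% acetic acid, dissolved in 10 mM Tris pH 10.5, A540 read. Survival computed relative to blank and untreated control. At least three separate experiments.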

[3] = tested on: HUVEC; assay: Anti-ferroptotic activity against Erastin-induced ferroptosis in human HUVEC cells assessed as cell viability incubated for 24 hrs by SRB assay; assay type: functional, cell-based; summary of the method: as §1
[4] = Antioxidant activity assessed as DPPH radical scavenging activity incubated for 30 mins; assay type: functional
Summary of the method: (§2)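 DPPH at 100 μM in ethanol (180 μL) mixed with compound in DMSO (20 μL), giving 50 μM final compound. Kept 30 min in the dark at room temperature, then A517 read to obtain DPPH clearance. For IC50, a concentration gradient of compound was tested and the curve fitted.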

[5] = tested on: HUVEC; assay: Cytotoxicity against human HUVEC cells assessed as high glucose-induced cell survival at 10 uM measured for 24 hrs by SRB assay; assay type: toxicity, cell-based
Summary of the method: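 HUVECs in M199 with 20% bovine serum and FGF2, plated in 96-well plates, incubated overnight. Exposed to 30 mM high glucose alone or with 10 μM compound for 24 h. Viability by SRB (TCA fixation, 0.4% SRB stain, Tris pH 10.5 solubilisation, A540). Survival expressed relative to blank and untreated control. n = 3.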

[6] = Antioxidant activity assessed as DPPH radical scavenging activity at 50 uM incubated for 30 mins relative to control; assay type: functional; summary of the method: as §2
[7] = tested on: HUVEC; assay: Cytotoxicity against human HUVEC cells assessed as reduction in cell viability at 10 uM measured for 24 hrs by SRB assay; assay type: toxicity, cell-based
Summary of the method: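 HUVECs were grown on gelatin-coated dishes in M199 with 20% bovine serum and 10 IU/mL FGF2 at 37 °C, 5% CO2. Cells were seeded in 96-well plates, incubated overnight, then exposed to compound for 24 h. They were TCA-fixed, stained for 10 min with 0.4% SRB in 1% acetic acid, and dissolved in 10 mM Tris (pH 10.5). A540 survival was calculated relative to blank and control, from at least three experiments.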

[8] = Microsomal stability in mouse liver microsome assessed as parent compound remaining measured after 60 mins in absence of NADPH by LC-MS/MS analysis; assay type: ADME; conditions: liver microsomes, read-out: Stability
Summary of the method: (§3)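 Compound at 1 μM final was incubated at 37 °C with liver microsomes (human, rat or mouse) in pH 7.4 buffer, with and without NADPH. Verapamil served as reference. Samples taken at 0–60 min and quenched in acetonitrile with tolbutamide internal standard. Analysed by LC-MS/MS on a C18 column with a water/acetonitrile 0.1% TFA gradient. Parent remaining reported at 60 min; T1/2 also derived.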

[9] = tested on: HUVEC; assay: Inhibition of ROS accumulation in high glucose-induced human HUVEC cells at 10 uM incubated for 24 hrs by DCF-DA staining based fluorescence microscopic analysis
[10] = Microsomal stability in human liver microsome assessed as parent compound remaining measured after 60 mins in absence of NADPH by LC-MS/MS analysis; assay type: ADME; conditions: liver microsomes, read-out: Stability; summary of the method: as §3
[11] = tested on: HUVEC; assay: Induction of mitochondrial damage in high glucose-induced human HUVEC cells assessed as increase in monomer formation at 10 uM incubated for 24 hrs by JC-1 staining based flow cytometry analysis; assay type: functional, cell-based
[12] = Microsomal stability in rat liver microsome assessed as half life measured upto 60 mins by LC-MS/MS analysis; assay type: ADME; conditions: liver microsomes
[13] = tested on: HUVEC; assay: Upregulation of GPX4 expression in high glucose-induced human HUVEC cells at 10 uM incubated for 24 hrs by Western blot analysis; assay type: functional, cell-based
Summary of the method: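 HUVECs exposed 24 h to 30 mM high glucose and 10 μM compound, then lysed in RIPA. Protein by BCA; 15 μg per lane run on 12% SDS-PAGE and blotted to PVDF. Probed with anti-GPX4 (1:1000) and anti-β-actin (1:5000) overnight at 4 °C, detected by ECL, and quantified by densitometry. Untreated cells normalized to 1; n = 3.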

[14] = tested on: HUVEC; assay: Anti-ferroptotic activity against human HUVEC cells assessed as decrease in LPO level at 10 uM incubated for 24 hrs; assay type: functional, cell-based
Summary of the method: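 HUVECs given 30 mM high glucose plus 10 μM compound for 24 h. Cells collected, extracted and sonicated on ice (3 s on, 7 s off, 3 min total), then spun 8000 × g for 10 min at 4 °C. LPO measured in the supernatant with a kit. Values relative to untreated cells set to 1; n = 3.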

[15] = Microsomal stability in rat liver microsome assessed as parent compound remaining measured after 60 mins in presence of NADPH by LC-MS/MS analysis; assay type: ADME; conditions: liver microsomes, read-out: Stability; summary of the method: as §3
[16] = Microsomal stability in mouse liver microsome assessed as half life measured upto 60 mins by LC-MS/MS analysis; assay type: ADME; conditions: liver microsomes
[17] = tested on: HUVEC; assay: Anti-ferroptotic activity against human HUVEC cells assessed as decrease in intracellular ferrous ion level at 10 uM incubated for 24 hrs by ferroOrange probe based analysis; assay type: functional, cell-based
Summary of the method: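 After 24 h with 30 mM high glucose and 10 μM compound, HUVECs were washed three times in serum-free medium. Loaded with 1 μM FerroOrange for 30 min at 37 °C, 5% CO2, then imaged by fluorescence microscopy. Ferrous ion signal quantified relative to untreated control set to 1; n = 3.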

[18] = Microsomal stability in mouse liver microsome assessed as parent compound remaining measured after 60 mins in presence of NADPH by LC-MS/MS analysis; assay type: ADME; conditions: liver microsomes, read-out: Stability; summary of the method: as §3
[19] = Microsomal stability in human liver microsome assessed as parent compound remaining measured after 60 mins in presence of NADPH by LC-MS/MS analysis; assay type: ADME; conditions: liver microsomes, read-out: Stability; summary of the method: as §3
[20] = Microsomal stability in rat liver microsome assessed as parent compound remaining measured after 60 mins in absence of NADPH by LC-MS/MS analysis; assay type: ADME; conditions: liver microsomes, read-out: Stability; summary of the method: as §3
[21] = tested on: HUVEC; assay: Anti-ferroptotic activity against human HUVEC cells assessed as decrease in MDA level at 10 uM incubated for 24 hrs; assay type: functional, cell-based
Summary of the method: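 Cells were HUVECs under 30 mM high glucose with 10 μM compound, 24 h. Lysed in Western/IP lysis buffer and spun 10 000 × g for 10 min. MDA measured by kit in the supernatant and normalized to mg protein. Expressed relative to untreated control set to 1; n = 3.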

[22] = Microsomal stability in human liver microsome assessed as half life measured upto 60 mins by LC-MS/MS analysis; assay type: ADME; conditions: liver microsomes

N#Cc1cccc(/C=N/NC(=O)c2ccc(NC3CCCCC3)c(NCc3ccccc3)c2)c1
solubility kinetic [1]: 22.2 µM (≈ 10 µg/mL)
Activity [2]: Non-Toxic
EC50 [3]: 0.61 µM
IC50 [4]: 38.6 µM
Activity [5]: Non-Toxic
Activity [6]: 59.6%

O=C(N/N=C/c1cccc(OCc2ccccc2)c1)c1ccc(NC2CCCCC2)c(NCc2ccccc2)c1
solubility kinetic [1]: 20 µM (≈ 10.7 µg/mL)
Activity [2]: Non-Toxic
EC50 [3]: 0.68 µM
IC50 [4]: 59.2 µM
Activity [5]: Non-Toxic
Activity [6]: 52.2%

O=C(N/N=C/c1ccccc1)c1ccc(NC2CCCCC2)c(NCc2ccccc2)c1
Activity [2]: Non-Toxic

O=C(N/N=C/c1cccc(O)c1O)c1ccc(NC2CCCCC2)c(NCc2ccccc2)c1
Activity [2]: Toxic

COc1cc(/C=N/NC(=O)c2ccc(NC3CCCCC3)c(NCc3ccccc3)c2)cc(OC)c1
Activity [2]: Non-Toxic

O=C(N/N=C/c1ccc([N+](=O)[O-])cc1)c1ccc(NC2CCCCC2)c(NCc2ccccc2)c1
Activity [2]: Non-Toxic

O=C(N/N=C/c1ccc(N2CCCC2)cc1)c1ccc(NC2CCCCC2)c(NCc2ccccc2)c1
Activity [2]: Non-Toxic

O=C(N/N=C/c1ccc(F)c([N+](=O)[O-])c1)c1ccc(NC2CCCCC2)c(NCc2ccccc2)c1
Activity [2]: Toxic

N#Cc1ccc(/C=N/NC(=O)c2ccc(NC3CCCCC3)c(NCc3ccccc3)c2)cc1
Activity [2]: Toxic

O=C(N/N=C/c1cccc([N+](=O)[O-])c1)c1ccc(NC2CCCCC2)c(NCc2ccccc2)c1
solubility kinetic [1]: 20 µM (≈ 9.43 µg/mL)
Activity [2]: Non-Toxic
EC50 [3]: 0.69 µM
IC50 [4]: 45.9 µM
Activity [5]: Non-Toxic
Activity [6]: 53.3%

COc1ccccc1/C=N/NC(=O)c1ccc(NC2CCCCC2)c(NCc2ccccc2)c1
solubility kinetic [1]: 25 µM (≈ 11.4 µg/mL)
Activity [2]: Non-Toxic
EC50 [3]: 0.65 µM
IC50 [4]: 54.5 µM
Activity [5]: Non-Toxic
Activity [6]: 57.4%

CCOC(=O)c1ccc(NC2CCCCC2)c(NCc2ccccc2)c1
solubility kinetic [1]: 6.2 µM (≈ 2.19 µg/mL)
IC50 [4]: 46.8 µM
Activity [6]: 56.4%

COc1ccc(/C=N/NC(=O)c2ccc(NC3CCCCC3)c(NCc3ccccc3)c2)c(O)c1
Activity [2]: Non-Toxic

O=C(N/N=C/c1ccc(O)cc1)c1ccc(NC2CCCCC2)c(NCc2ccccc2)c1
solubility kinetic [1]: 28.6 µM (≈ 12.7 µg/mL)
Activity [2]: Non-Toxic
EC50 [3]: 0.79 µM
IC50 [4]: 56.8 µM
Activity [5]: Non-Toxic
Activity [6]: 53.3%

O=C(N/N=C/c1ccc(F)c(Br)c1)c1ccc(NC2CCCCC2)c(NCc2ccccc2)c1
Activity [2]: Non-Toxic

O=C(N/N=C/c1ccc(Br)cc1)c1ccc(NC2CCCCC2)c(NCc2ccccc2)c1
Activity [2]: Non-Toxic

O=C(N/N=C/c1ccc(Cl)cc1)c1ccc(NC2CCCCC2)c(NCc2ccccc2)c1
solubility kinetic [1]: 28.6 µM (≈ 13.2 µg/mL)
Activity [2]: Non-Toxic
EC50 [3]: 0.73 µM
IC50 [4]: 46.8 µM
Activity [5]: Non-Toxic
Activity [6]: 53.4%

CCOc1ccccc1-n1c(C(C)N2CCN(C(=O)COc3ccc(Cl)cc3)CC2)nc2ccccc2c1=O (stereo not drawn) [ERASTIN]
Activity [7]: 75%

O=C(N/N=C/c1ccc(OCc2ccccc2)cc1)c1ccc(NC2CCCCC2)c(NCc2ccccc2)c1
solubility kinetic [1]: 20 µM (≈ 10.7 µg/mL)
Activity [2]: Non-Toxic
remaining at 1 h [8]: 38%
Activity [9]: Active
remaining at 1 h [10]: 105%
Activity [11]: Active
EC50 [3]: 0.5 µM
half-life [12]: 9.1 min
IC50 [4]: 38.1 µM
Activity [13]: Active
Activity [14]: Active
remaining at 1 h [15]: 1%
half-life [16]: 9 min
Activity [17]: Active
remaining at 1 h [18]: 1%
remaining at 1 h [19]: 0.6%
remaining at 1 h [20]: 110%
Activity [21]: Active
Activity [5]: Non-Toxic
Activity [6]: 65.9%
half-life [22]: 4.9 min

CN(C)c1ccc(/C=N/NC(=O)c2ccc(NC3CCCCC3)c(NCc3ccccc3)c2)cc1
Activity [2]: Non-Toxic

O=C(N/N=C/c1ccccc1OCc1ccccc1)c1ccc(NC2CCCCC2)c(NCc2ccccc2)c1
Activity [2]: Toxic

CCOC(=O)c1ccc(NC2CCCCC2)c(N)c1
solubility kinetic [1]: > 200 µM
remaining at 1 h [8]: 5%
remaining at 1 h [10]: 6%
EC50 [3]: 0.6 µM
half-life [12]: 18.4 min
IC50 [4]: 54.3 µM
remaining at 1 h [15]: 6.1%
half-life [16]: 2.7 min
remaining at 1 h [18]: 6.6%
remaining at 1 h [19]: 7.6%
remaining at 1 h [20]: 4%
Activity [5]: Non-Toxic
Activity [6]: 52.5%
half-life [22]: 16.8 min

O=C(N/N=C/c1ccc(Cl)c(Cl)c1)c1ccc(NC2CCCCC2)c(NCc2ccccc2)c1
Activity [2]: Non-Toxic
